Measured values from different studies.
Compare with care: the assays were run in different laboratories.
Cell line: MDA-MB-231
Observed: cell growth or viability

| Compound | assay | conditions | measurement | value |
| --- | --- | --- | --- | --- |
| COc1ccc(NC(=O)Nc2ccc3c(c2)C=CCP(=O)(O)O3)cc1 | MTT | 72 h | Emax | 50% |
| C=CCNC1=C2C[C@@H](C)C[C@H](OC)[C@H](O)[C@@H](C)/C=C(\C)[C@H](OC(N)=O)[C@@H](OC)/C=C\C=C(/C)C(=O)NC(=CC1=O)C2=O |  | 72 h | IC50 | 19500 nM |
| N.N.[Cl][Pt][Cl] | MTT |  | IC50 | > 100000 nM |
| CC[C@H](C)[C@@H]([C@@H](CC(=O)N1CCC[C@H]1[C@H](OC)[C@@H](C)C(=O)N[C@H](C)[C@@H](O)c1ccccc1)OC)N(C)C(=O)[C@@H](NC(=O)[C@H](C(C)C)N(C)C(=O)OCc1ccc(NC(=O)[C@H](CCCNC(N)=O)NC(=O)[C@@H](NC(=O)CCOCCOCCOCCOCCC(=O)N[C@@H]2CSSC[C@H](C(=O)O)NC(=O)CNC(=O)[C@@H](CCCNC(=N)N)NC(=O)CNC(=O)[C@@H](C(C)C)NC(=O)CNC(=O)[C@@H](C)NC(=O)[C@@H](CCCNC(=N)N)NC2=O)C(C)C)cc1)C(C)C | resazurin | 24 h | IC50 | 120 nM |
| CC(C)=C[C@H]1C[C@H](C)[C@]2(CC[C@]3(C)C[C@H]4[C@H](C(=O)C[C@@]4(C)O)/C(C=O)=C\C[C@H]32)O1 |  |  | IC50 | 58.2 nM |
| [C-]#[O+].[C-]#[O+].[C-]#[O+].[C-]#[O+].[C-]#[O+].[C-]#[O+].[C-]#[O+].[C-]#[O+].[C-]#[O+].[C-]#[O+].[Mn].[Mn] | MTT | 48 h | IC50 | 25400 nM |
| O=C1c2ccccc2-c2c3c(cc4ccnc1c24)OCO3 | MTT | 75 h | IC50 | 49000 nM |
| COc1c(C)c2c(c(O)c1C/C=C(\C)CCC(=O)O)C(=O)OC2 |  |  | IC50 | 1200 nM |
| CCOP1(=O)CC=Cc2cc(N)ccc2O1 (stereo not drawn) | MTT | 72 h | Emax | 10 to 15% |
| N.N.[Cl][Pt][Cl] | MTT | 48 h | IC50 | 40000 nM |
| CC(=O)N[C@H]1[C@@H](O[C@@H]2O[C@H](C[C@@H](O)[C@H]3O[C@@H](n4ccc(=O)[nH]c4=O)[C@H](O)[C@@H]3O)[C@H](O)[C@H](O)[C@H]2NC(=O)/C=C/CCCCCCCCCC(C)C)O[C@H](CO)[C@@H](O)[C@@H]1O | WST-1 |  | IC50 | 170 nM |
| CC[C@H](C)[C@@H]([C@@H](CC(=O)N1CCC[C@H]1[C@H](OC)[C@@H](C)C(=O)N[C@H](C)[C@@H](O)c1ccccc1)OC)N(C)C(=O)[C@@H](NC(=O)[C@@H](NC)C(C)C)C(C)C | CCK-8 |  | IC50 | 8.28 nM |
